Calls of active or inactive are those of the source. No cut-off for these calls is given here. Starred links: 1 amine or outer side, 2 acyl side, 3 side chain; linkers in the order of their positions; H or OH if unused. Positions of bridges follow the written chain, without caps; N, C: chain ends. Residues, ends and D or L forms follow the SMILES beside them. *: point of attachment. Propanoyl(3,3-Ph2) = O=C(CC(c1ccccc1)c1ccccc1)*; X1 = CCCCCCCCCCCCCCCC(=O)NCCOCCOCCN*; mXylylene = c1cc(C[*:1])cc(C[*:2])c1
How the values were obtained:
[1] = Half life in cynomolgus monkey; type: ADME, organism-based, Macaca fascicularis; details: in vivo
Ferroportin = target: T1, Ferroportin (Homo sapiens, UniProt Q9NP59); experiment: Agonist activity at GFP-fused human FPN transfected in HEK293 cells assessed as protein degradation after 24 hrs by flow cytometric analysis; type: cell-based
T1 sequence (Q9NP59 whole entry): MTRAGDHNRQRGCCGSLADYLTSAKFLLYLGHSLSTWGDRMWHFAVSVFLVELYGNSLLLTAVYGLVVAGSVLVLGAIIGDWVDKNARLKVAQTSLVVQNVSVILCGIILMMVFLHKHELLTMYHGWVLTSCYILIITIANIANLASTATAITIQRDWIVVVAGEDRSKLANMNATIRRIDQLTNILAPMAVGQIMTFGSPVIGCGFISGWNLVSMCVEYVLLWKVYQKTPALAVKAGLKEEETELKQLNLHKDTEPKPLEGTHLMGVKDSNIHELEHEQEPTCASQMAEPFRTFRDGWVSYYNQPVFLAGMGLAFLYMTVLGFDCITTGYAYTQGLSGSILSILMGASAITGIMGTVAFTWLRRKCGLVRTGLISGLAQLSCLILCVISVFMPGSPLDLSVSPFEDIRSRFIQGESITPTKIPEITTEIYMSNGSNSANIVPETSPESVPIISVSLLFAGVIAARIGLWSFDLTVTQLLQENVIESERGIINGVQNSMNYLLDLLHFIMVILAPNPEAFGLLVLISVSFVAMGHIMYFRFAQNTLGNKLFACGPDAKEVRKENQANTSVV
How it was run: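 HEK293:TREX-Fpn-GFP cells (human ferroportin-GFP, doxycycline-inducible) plated on poly-D-lysine with 20 μM FAC, induced with 500 ng/mL doxycycline for 24 h, washed, then peptide-treated 24 h. Green fluorescence read by flow cytometry at 1 × 10^6 cells/mL, gated against uninduced cells. Activity expressed as fraction of hep25: 1 − [(Fx − Fhep25)/(Funtreated − Fhep25)]. 3–6 independent repeats.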

Mus musculus [2] = experiment: Decrease in serum iron level in C57BL/6 mouse at 50 to 100 nmol, sc after 24 hrs by colorimetric analysis; type: functional, organism-based; details: in the assay text read “50 to 200 nmol” for “50 to 100 nmol”
How it was run: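 C57BL/6 mice on NIH 31 diet (iron 336 mg/kg) received 50, 100 or 200 nmoles peptide in 100 μL PBS sc, or PBS alone. Killed at 24 h, serum from cardiac puncture. Serum iron measured by microplate colorimetric assay using 50 μL serum. Reported as % decrease versus mean of PBS-injected mice.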

Mus musculus [3] = experiment: Decrease in serum iron level in C57BL/6 mouse at 50 to 200 nmol, sc after 24 hrs by colorimetric analysis; type: functional, organism-based
How it was run: (§1)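 C57BL/6 mice on NIH 31 diet (iron 336 mg/kg). Single subcutaneous injection of 50, 100 or 200 nmoles peptide in 100 μL PBS; controls received PBS alone. Killed at 24 h, serum from cardiac blood. Serum iron by colorimetric assay (microplate, 50 μL serum). Percent decrease versus mean of PBS-injected mice.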

Mus musculus [4] = experiment: Decrease in serum iron level in C57BL/6 mouse at 50 nmol, sc after 24 hrs by colorimetric analysis; type: functional, organism-based; how it was run: as §1
Plasma = experiment: Metabolic stability in mouse plasma at 25 uM by LC/MS analysis; type: ADME, cell-free
How it was run: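 Peptide from 10 mM DMSO stock added to fresh mouse plasma (final 25 μM), incubated at 37 °C. Samples (10 μL) taken at time-points and diluted into DMSO/ACN 1:1 with 0.1% TFA. Centrifuged 13000 rpm, 10 min. Supernatant analysed by triple-quadrupole LC/MS with NM4A-Me peptide as internal standard.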

CC[C@H](C)[C@@H]1NC(=O)[C@@H](NC(=O)[C@@H](NC(=O)[C@@H]2CCCN2C(=O)[C@H](Cc2ccccc2)NC(=O)[C@H](Cc2c[nH]cn2)NC(=O)[C@@H](NC(=O)[C@@H](N)CC(=O)O)[C@@H](C)O)[C@@H](C)CC)CSSC[C@@H](C(=O)N[C@@H](CCCCN)C(=O)N[C@H](C(=O)O)[C@@H](C)O)NC(=O)[C@@H]2CSSC[C@@H]3NC(=O)[C@@H]4CSSC[C@H](NC(=O)[C@H](Cc5ccccc5)NC1=O)C(=O)N[C@@H](CSSC[C@H](NC(=O)[C@H](CCCCN)NC(=O)[C@H](CO)NC(=O)[C@H](CCCNC(=N)N)NC(=O)[C@H](Cc1c[nH]cn1)NC3=O)C(=O)NCC(=O)N[C@@H](CCSC)C(=O)N2)C(=O)NCC(=O)N4
half-life [1]: < 2.5 min

CCCCCCCCCCCCCCCCNC(=O)CN(CC(N)=O)C(=O)CCCCCNC(=O)[C@@H]1CSCc2cccc(c2)CSC[C@H](NC(C)=O)C(=O)N[C@@H](C(c2ccccc2)c2ccccc2)C(=O)N2CCC[C@H]2C(=O)N[C@@H](CCCNC(=N)N)C(=O)N[C@@H](CS)C(=O)N[C@@H](CCCNC(=N)N)C(=O)N[C@@H](Cc2ccccc2)C(=O)N1
EC50 (Ferroportin): 44.2 nM | Activity (Mus musculus [2]): inactive

N=C(N)NCCC[C@@H]1NC(=O)[C@@H](NC(=O)CC(c2ccccc2)c2ccccc2)CSCc2cccc(c2)CSC[C@@H](C(N)=O)NC(=O)[C@H](Cc2ccccc2)NC(=O)[C@H](CCCNC(=N)N)NC(=O)[C@H](CS)NC1=O ({Propanoyl(3,3-Ph2)}-CRCRFC-NH2; linker 1-6 via mXylylene)
EC50 (Ferroportin): 104 nM | Activity (Mus musculus [3]): inactive

CCCCCCCCCCCCCCCC(=O)NCCOCCOCCNC(=O)[C@@H]1CSCc2cccc(c2)CSC[C@H](NC(=O)CC(c2ccccc2)c2ccccc2)C(=O)N[C@@H](CCCNC(=N)N)C(=O)N[C@@H](CS)C(=O)N[C@@H](CCCNC(=N)N)C(=O)N[C@@H](Cc2ccccc2)C(=O)N1 ({Propanoyl(3,3-Ph2)}-CRCRFC-X1; linker 1-6 via mXylylene)
EC50 (Ferroportin): 52.3 nM | Activity (Mus musculus [4]): inactive | Stability (Plasma): Stable

Source: ChEMBL document CHEMBL3621052, “Small cyclic agonists of iron regulatory hormone hepcidin” (Bioorg Med Chem Lett, 2015)
